High-throughput results: PubChem, several laboratories
Scp-1 inhibitor = blocks human Scp-1 phosphatase activity. inhibition, % at 20 µM. hit rate 0.88% among 340,000. AID 493091. Recombinant Scp1, phosphopeptide, malachite green phosphate absorbance. Q9GZU7;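 active = inhibition above about 50% at 20 µM, limit read from the data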;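 also: plate controls were DMSO wells with enzyme for no effect and wells lacking enzyme for full effect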
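assay system = SCP-1 phosphatase catalytic domain, residues 76-261 | buffer or medium = 50 mM Tris acetate pH 5.5, 0.005% Tween-20, 10 mM MgCl2 | incubation = enzyme reaction 45 min at room temperature, colour 5 min, stabilisation 30 min | signal = Phosphate-binding colour reagent, absorbance read at 630 nm | measure = % inhibition at 20 µM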
SUMO1-SIM PPI = SUMO1-SIM interaction modulation | SUMO1 binding to a labelled peptide, TR-FRET, 1 h | hit rate 0.33% among 360,000 | AID 602429 | P63165 | inhibition, % at 20 µM; in the data active = inhibition above about 37%
Target sequence (P63165 whole entry, looked up): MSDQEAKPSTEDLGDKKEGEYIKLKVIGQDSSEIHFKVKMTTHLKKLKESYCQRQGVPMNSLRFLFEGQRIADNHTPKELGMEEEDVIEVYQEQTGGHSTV
Pemphigus Ab inh = inhibitors of pemphigus antibody binding to human desmoglein-3. AID 588358. DSG3-coupled beads, scFv-anti-DSG3-GFP binding, flow cytometry; stronger effect = lower value. hit rate 0.48% among 310,000. P32926. binding (percent of control), % at 10 µM;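 active = binding more than 3 SD below its plate's average and above zero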
LMPTP block = LMPTP (human) inhibition | hit rate 0.22% among 360,000 | recombinant LMPTP-A, OMFP fluorogenic substrate, fluorescence intensity | inhibition, % at 20 µM | P24666;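 active = compounds that cut the enzyme signal by at least half of the control window in the single-dose screen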;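 also: plate controls were DMSO wells with enzyme plus substrate for no effect and substrate without enzyme for full effect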
Target sequence (P24666 whole entry, looked up): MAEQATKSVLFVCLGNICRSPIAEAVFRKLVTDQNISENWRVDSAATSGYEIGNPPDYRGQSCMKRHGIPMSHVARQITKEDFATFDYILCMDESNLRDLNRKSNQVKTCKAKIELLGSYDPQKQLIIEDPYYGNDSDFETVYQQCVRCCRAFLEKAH
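test system = LMPTP-A | amount = 0.625 nM LMPTP-A final | reagent = fluorogenic phosphatase substrate OMFP at 400 µM final | incubation = 50 min at room temperature | benchmarks = no-enzyme low control, uninhibited high control | medium = Bis-Tris pH 6.0, DTT, detergent | signal = fluorescence intensity of OMFP turnover product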
STEP inh = blocks human striatal-enriched tyrosine phosphatase. inhibition, % at 20 µM. AID 588621. recombinant STEP, OMFP fluorogenic substrate, fluorescence. P54829. hit rate 0.25% among 360,000;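 active = inhibition at 20 µM, scaled per plate between control wells, above about 37%, limit read from the data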;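 also: 0% = DMSO with enzyme and substrate and 100% = substrate only without enzyme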
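Measure: Control-normalized % inhibition with plate pattern correction | Test system: STEP phosphatase, cell-free reaction | Medium: pH 6.0 Bis-Tris with DTT and Tween 20 | Technique: Fluorescence, 480/540 nm | Times: Reaction 20 min, ambient temperature | Doses: Single compound dose of 20 µM, 1% DMSO final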
STEP inh conf = STEP (human) phosphatase inhibition, single concentration confirmation; shares compounds with STEP inh; recombinant STEP, OMFP fluorogenic substrate, fluorescence; inhibition, % at 20 µM; hit rate 32% among 520; AID 623866; call rule not given here;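 also: 0% = enzyme with substrate plus DMSO and 100% = substrate without enzyme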
The depositor's hits bear a star; · = no result shown. Only some compounds are listed: those with a hit (about 1.7% of all), similar ones and a draw of the others.

SMILES | Scp-1 inhibitor | SUMO1-SIM PPI | Pemphigus Ab inh | LMPTP block | STEP inh | STEP inh conf
COc1cc(C(=O)NNC(=O)C2CSC3(C)CCC(=O)N23)cc(OC)c1OC (stereo not given) | -4 | 2 | 101 | -2 | -2 | ·
O=C(NCc1ccco1)C1CCN(C(=O)c2ccc(Cl)cc2Cl)CC1 | 5 | 2 | · | 0 | 56* | 11
Cc1nc(CC(=O)NNS(=O)(=O)c2ccc3ccccc3c2)cs1 | -5 | 1 | 105 | 2 | -6 | ·
O=C1C=C(Nc2ccc(F)cc2)c2ccccc2C1=O | 0 | -39 | 118 | 5 | 7 | ·
CC(=O)c1ccc(O)c(CC=C(C)C)c1 | -7 | -3 | 97 | -1 | -5 | ·
CC(=O)c1ccc(NS(=O)(=O)c2ccc(N)cc2)cc1 | -1 | 1 | 105 | 1 | 0 | ·
Cc1ccc(Nc2nnc(-c3ccc4c(c3)OCO4)o2)c(C)c1 | -17 | -1 | 93 | 2 | 48* | 4
